In ChEMBL document CHEMBL1212790, “Triclosan resistance of Pseudomonas aeruginosa PAO1 is due to FabV, a triclosan-resistant enoyl-acyl carrier protein reductase” (2010):
Converted amounts (≈) assume the structure as drawn. The source made the active and inactive calls. The rule behind the calls is not given here.

Experiments:
Pseudomonas aeruginosa [1] = experiment: Activity of Pseudomonas aeruginosa PA0170 fabV in presence of 100 uM NADH
Method in brief: (§1)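 Cell extracts (2 μg) of the P. aeruginosa deletion strains (PAO170 ΔfabV, PAO272 ΔfabI) were assayed for NADH-dependent enoyl-ACP reductase activity in 70 μl of 0.1 M sodium phosphate pH 7.5 with 0.1 mM NADH. Reactions were started with 100 μM trans-2-decenoyl-ACP and run with or without 15 μg/ml triclosan. Values are means plus standard deviations of three experiments.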

Escherichia coli [2] = experiment: Antibacterial activity against Escherichia coli W3110 containing empty vector pBluescript at 37 deg C; assay type: functional
Method in brief: (§2)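 Triclosan MIC on LB agar plates carrying serial dilutions of triclosan; cells plated and plates incubated at 37°C. MIC taken as the triclosan concentration of the first plate without growth. E. coli hosts (W3110, MG1655) carried pBluescript SK(+)-derived plasmids encoding fabV or fabI, or the empty vector.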

Escherichia coli [3] = experiment: Antibacterial activity against Escherichia coli W3110 containing pZL19 expressing sEscherichia coli fabI gene assessed as microbial growth inhibition; assay type: functional; method in brief: as §2
Escherichia coli [4] = experiment: Antibacterial activity against Escherichia coli W3110 containing pZL17 expressing Pseudomonas aeruginosa fabI gene assessed as microbial growth inhibition; assay type: functional; method in brief: as §2
Escherichia coli [5] = experiment: Antibacterial activity against Escherichia coli W3110 containing pZL16 expressing sPseudomonas aeruginosa fabV gene assessed as microbial growth inhibition; assay type: functional; method in brief: as §2
Escherichia coli [6] = experiment: Antibacterial activity against Escherichia coli MG1655 containing empty vector pBluescript assessed as microbial growth inhibition; assay type: functional; method in brief: as §2
Escherichia coli [7] = experiment: Antibacterial activity against Escherichia coli MG1655 containing pZL19 expressing Escherichia coli fabI gene assessed as microbial growth inhibition; assay type: functional; method in brief: as §2
Escherichia coli [8] = experiment: Antibacterial activity against Escherichia coli MG1655 pZL17 expressing Pseudomonas aeruginosa fabI gene assessed as microbial growth inhibition; assay type: functional; method in brief: as §2
Escherichia coli [9] = experiment: Antibacterial activity against Escherichia coli MG1655 pZL16 expressing Pseudomonas aeruginosa fabV gene assessed as microbial growth inhibition; assay type: functional; method in brief: as §2
Pseudomonas aeruginosa [10] = experiment: Antibacterial activity against Pseudomonas aeruginosa PA01 assessed as microbial growth inhibition; assay type: functional
[11] = target: T1, Enoyl-[acyl-carrier-protein] reductase [NADH] FabI (Pseudomonas aeruginosa) (UniProt Q9ZFE4); experiment: Inhibition of Pseudomonas aeruginosa fabI activity assessed as conversion of 3-hydroxydecanoyl-ACP to trans-2-decenoyl-ACP at 10 ug/ml in presence of 2.5 M urea
T1 sequence (whole entry): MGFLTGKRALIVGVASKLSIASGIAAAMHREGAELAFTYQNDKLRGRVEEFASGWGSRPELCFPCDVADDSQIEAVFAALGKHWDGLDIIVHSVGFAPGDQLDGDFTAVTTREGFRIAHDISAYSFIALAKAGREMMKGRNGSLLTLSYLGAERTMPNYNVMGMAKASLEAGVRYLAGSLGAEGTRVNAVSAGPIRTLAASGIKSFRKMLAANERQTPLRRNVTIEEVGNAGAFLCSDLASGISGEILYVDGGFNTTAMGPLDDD
Method in brief: (§3)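 3-Hydroxydecanoyl-ACP dehydrated to trans-2-decenoyl-ACP with E. coli FabZ, then split into tubes holding dried triclosan (added from an ethanol stock and dried down). Purified His-tagged PaFabV or PaFabI added; reduction in 0.1 M sodium phosphate pH 7.0 with NADH, 1 h. Products resolved by conformationally sensitive PAGE with 2.5 M urea and Coomassie staining.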

Pseudomonas aeruginosa [12] = experiment: Inhibition of Pseudomonas aeruginosa fabV activity assessed as conversion of […] at 1000 ug/ml in presence of 2.5 M urea; method in brief: as §3
Pseudomonas aeruginosa [13] = experiment: Inhibition of Pseudomonas aeruginosa PA0170 fabV assessed as reduction of Enoyl-[acyl-carrier-protein] reductase activity at 15 ug/ml
Method in brief: (§4)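 Cell-extract ENR assay (70 μl) in 0.1 M sodium phosphate pH 7.5 with 0.1 mM NADH and 2 μg of cell extract. Started with 100 μM trans-2-decenoyl-ACP, with or without 15 μg/ml triclosan. NADH-dependent activity followed as the drop in A340. Means plus standard deviations of three experiments.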

Pseudomonas aeruginosa [14] = experiment: Inhibition of wild type Pseudomonas aeruginosa ENR at 15 ug/ml; method in brief: as §4
[15] = target: T1, Enoyl-[acyl-carrier-protein] reductase [NADH] FabI (Pseudomonas aeruginosa); experiment: Inhibition of Pseudomonas aeruginosa PAO272 fabI assessed as reduction of Enoyl-[acyl-carrier-protein] reductase activity at 15 ug/ml; method in brief: as §4
[16] = target: T1, Enoyl-[acyl-carrier-protein] reductase [NADH] FabI (Pseudomonas aeruginosa); experiment: Inhibition of Pseudomonas aeruginosa PAO272 fabI assessed as reduction of [1-14C]acetate incorporation into phospholipids
Pseudomonas aeruginosa [17] = experiment: Inhibition of wild type Pseudomonas aeruginosa ENR assessed as reduction of [1-14C]acetate incorporation into phospholipids
Pseudomonas aeruginosa [18] = experiment: Inhibition of Pseudomonas aeruginosa PA0170 fabV assessed as reduction of [1-14C]acetate incorporation into phospholipids
Pseudomonas aeruginosa [19] = experiment: Antibacterial activity against Pseudomonas aeruginosa PA0272 lacking fabI assessed as microbial growth inhibition
Pseudomonas aeruginosa [20] = experiment: Antibacterial activity against Pseudomonas aeruginosa PA0170 lacking fabV gene assessed as microbial growth inhibition
[21] = compound: C/C=C/C(=O)SCCNC(=O)CCNC(=O)[C@@H](O)C(C)(C)COP(=O)(O)OP(=O)(O)OC[C@H]1O[C@@H](n2cnc3c(N)ncnc32)[C@H](O)[C@@H]1OP(=O)(O)O; experiment: Inhibition of Pseudomonas aeruginosa PAO272 fabI in presence of 100 uM NADH; method in brief: as §1

C/C=C/C(=O)SCCNC(=O)CCNC(=O)[C@@H](O)C(C)(C)COP(=O)(O)OP(=O)(O)OC[C@H]1O[C@@H](n2cnc3c(N)ncnc32)[C@H](O)[C@@H]1OP(=O)(O)O
Km (Pseudomonas aeruginosa [1]): 704 µM
Vmax (Pseudomonas aeruginosa [1]): 7.9 nmol/min/mg

Oc1cc(Cl)ccc1Oc1ccc(Cl)cc1Cl [TRICLOSAN]
MIC (Escherichia coli [2]): 0.2 µg/mL (≈ 0.691 µM)
MIC (Escherichia coli [3]): 3 µg/mL (≈ 10.4 µM)
MIC (Escherichia coli [4]): 4 µg/mL (≈ 13.8 µM)
MIC (Escherichia coli [5]): > 2000 µg/mL
MIC (Escherichia coli [6]): 0.2 µg/mL (≈ 0.691 µM)
MIC (Escherichia coli [7]): 3 µg/mL (≈ 10.4 µM)
MIC (Escherichia coli [8]): 4 µg/mL (≈ 13.8 µM)
MIC (Escherichia coli [9]): > 2000 µg/mL
MIC (Pseudomonas aeruginosa [10]): > 2000 µg/mL
inhibition [11]: Active
inhibition (Pseudomonas aeruginosa [12]): inactive
inhibition (Pseudomonas aeruginosa [13]): 15%
inhibition (Pseudomonas aeruginosa [14]): 29%
inhibition [15]: inactive
inhibition [16]: inactive
inhibition (Pseudomonas aeruginosa [17]): inactive
inhibition (Pseudomonas aeruginosa [18]): Active
MIC (Pseudomonas aeruginosa [19]): > 2000 µg/mL
MIC (Pseudomonas aeruginosa [20]): 1 µg/mL (≈ 3.45 µM)

B1: Enoyl-[acyl-carrier-protein] reductase [NADH] FabI (Pseudomonas aeruginosa), Q9ZFE4 (protein)
chain: MGFLTGKRALIVGVASKLSIASGIAAAMHREGAELAFTYQNDKLRGRVEEFASGWGSRPELCFPCDVADDSQIEAVFAALGKHWDGLDIIVHSVGFAPGDQLDGDFTAVTTREGFRIAHDISAYSFIALAKAGREMMKGRNGSLLTLSYLGAERTMPNYNVMGMAKASLEAGVRYLAGSLGAEGTRVNAVSAGPIRTLAASGIKSFRKMLAANERQTPLRRNVTIEEVGNAGAFLCSDLASGISGEILYVDGGFNTTAMGPLDDD
Km [21]: 4.7 µM
Vmax [21]: 1.5 nmol/min/mg
